Data reported in publication PMC11635510 (ACS Omega, 2024).
Entries after “also recorded” stand apart in the source; their conditions may differ.

Key:
[1] = biological target: T1, AChE (Homo sapiens, UniProt P22303); experiment: biochemical
[2] = biological target: T2, BChE (Homo sapiens, UniProt P06276); experiment: biochemical; format: biochemical; conditions: for fold better BChE inhibitory activity in comparison with positive control: vs donepezil (positive control)
[3] = biological target: T1, AChE; experiment: Enzyme kinetic study; format: biochemical
How it was run: (§1)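 Inhibition type and Km taken from Lineweaver–Burk double-reciprocal plots. Ki derived from secondary plots of line slope versus inhibitor concentration and of 1/Vmax versus inhibitor concentration. Cholinesterase activity was measured by a modified Ellman method.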

[4] = biological target: T2, BChE; experiment: Enzyme kinetic study; format: biochemical
How it was run: as §1

[5] = Toxicity assay on SH-SY5Y; format: cell-based; conditions: human, SH-SY5Y neuroblastoma cells
How it was run: (§2)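 SH-SY5Y cells were cultured in DMEM/F12 with 15% fetal bovine serum, 100 units/mL penicillin and 100 μg/mL streptomycin. Viability was read by MTT after 72 h exposure to test compound. Results are mean ± SEM of five independent experiments, each in triplicate; p < 0.05 was taken as significant.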

[6] = test system: SH-SY5Y neuroblastoma cell line; experiment: Toxicity assay on SH-SY5Y; format: cell-based; conditions: concentrations below 50 μM; 72 h; MTT
How it was run: as §2

[7] = test system: GSK-3β mRNA; experiment: GSK-3β mRNA level by quantitative PCR in SH-SY5Y; format: cell-based
[8] = test system: GSK-3α mRNA; experiment: GSK-3α mRNA level by quantitative PCR in SH-SY5Y; format: cell-based; conditions: 25 μM
How it was run: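 Cells were exposed to test compound at 25 μM. Total RNA was extracted with RNX-plus reagent following the manufacturer's protocol, and transcript levels were then quantified by real-time PCR.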

T1 sequence (P22303 32-614): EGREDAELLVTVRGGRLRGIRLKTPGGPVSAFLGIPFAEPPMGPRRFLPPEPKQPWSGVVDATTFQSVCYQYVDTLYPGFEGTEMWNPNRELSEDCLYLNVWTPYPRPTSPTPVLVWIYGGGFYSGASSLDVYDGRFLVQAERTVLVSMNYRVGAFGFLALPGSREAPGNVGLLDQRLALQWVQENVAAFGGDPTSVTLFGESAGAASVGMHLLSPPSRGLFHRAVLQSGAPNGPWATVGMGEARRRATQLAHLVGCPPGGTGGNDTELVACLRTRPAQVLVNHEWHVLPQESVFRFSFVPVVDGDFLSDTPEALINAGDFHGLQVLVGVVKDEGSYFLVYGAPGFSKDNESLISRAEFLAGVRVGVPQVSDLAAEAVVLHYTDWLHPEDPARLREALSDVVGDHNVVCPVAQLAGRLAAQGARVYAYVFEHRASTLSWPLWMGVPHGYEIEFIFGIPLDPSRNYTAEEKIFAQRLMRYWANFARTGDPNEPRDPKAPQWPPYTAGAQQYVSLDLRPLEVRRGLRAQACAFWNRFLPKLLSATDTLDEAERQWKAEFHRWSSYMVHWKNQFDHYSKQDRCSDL
T2 sequence (P06276 29-602, species assumed): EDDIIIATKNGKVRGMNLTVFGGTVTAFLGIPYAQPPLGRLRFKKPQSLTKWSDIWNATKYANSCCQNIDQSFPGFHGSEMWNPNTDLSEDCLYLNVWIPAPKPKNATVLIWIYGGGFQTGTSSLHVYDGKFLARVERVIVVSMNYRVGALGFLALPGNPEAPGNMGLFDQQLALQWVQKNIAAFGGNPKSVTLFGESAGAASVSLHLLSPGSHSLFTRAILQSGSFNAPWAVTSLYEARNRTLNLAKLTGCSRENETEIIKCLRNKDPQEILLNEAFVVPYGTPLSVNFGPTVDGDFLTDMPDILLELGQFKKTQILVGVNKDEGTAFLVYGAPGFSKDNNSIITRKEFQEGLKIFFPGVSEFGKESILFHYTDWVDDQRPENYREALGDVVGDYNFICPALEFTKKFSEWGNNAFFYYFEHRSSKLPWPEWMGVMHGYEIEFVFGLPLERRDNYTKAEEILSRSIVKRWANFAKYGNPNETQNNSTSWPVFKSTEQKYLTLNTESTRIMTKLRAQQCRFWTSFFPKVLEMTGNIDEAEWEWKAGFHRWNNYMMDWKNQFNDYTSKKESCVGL

SMILES | IC50 [1] | IC50 [2] | also measured
O=C(NCc1ccc[n+](Cc2cccc(Br)c2)c1)c1ccc(CN2C(=O)c3ccccc3C2=O)cc1 [Compound 7i] | 2100 ± 490 nM | 150 ± 10 nM | –
O=C(NCc1ccc[n+](Cc2ccc([N+](=O)[O-])cc2)c1)c1ccc(CN2C(=O)c3ccccc3C2=O)cc1 [Compound 7l] | 5060 ± 2400 nM | 20400 ± 2550 nM | –
CCCCC[n+]1cccc(CNC(=O)c2ccc(CN3C(=O)c4ccccc4C3=O)cc2)c1 [Compound 7p] | 6290 ± 760 nM | 18600 ± 1210 nM | –
O=C(NCc1ccc[n+](Cc2cccc(Cl)c2)c1)c1ccc(CN2C(=O)c3ccccc3C2=O)cc1 [Compound 7f] | 2660 ± 880 nM | 560 ± 190 nM | –
O=C(NCc1ccc[n+](Cc2ccc(Br)cc2)c1)c1ccc(CN2C(=O)c3ccccc3C2=O)cc1.[Br-] [Compound 7j] | 260 ± 70 nM | – | Ki [3]: 940 nM; secondary inhibition constant (Kis) ([3]; 1/Vmax vs inhibitor concentration, AChE): 4.29 µM; inhibition mode ([3]; Lineweaver-Burk plot, AChE): mixed mode of inhibition; also recorded: mixed-type inhibition pattern
O=C(NCc1ccc[n+](Cc2cccc(F)c2)c1)c1ccc(CN2C(=O)c3ccccc3C2=O)cc1.[Cl-] [Compound 7c] | 3980 ± 210 nM | 80 ± 10 nM | fold better BChE inhibitory activity in comparison with positive control [2]: 132 fold; Ki [4]: 130 nM; inhibition mode ([4]; Lineweaver-Burk plot, BChE): mixed-type inhibition mode; also recorded: mixed inhibitor; viability at 72 h, 50 µM [5]: ~80%; toxicity on SH-SY5Y at fewer concentrations [6]: did not exhibit any toxicity; reduction of GSK-3β mRNA level ([7]; 25 μM): 25%; mRNA level of GSK-3β ([7]; 25 μM, relative to control group): ~75%; effect on mRNA level of GSK-3β (in words) ([7]; SH-SY5Y, compared to control group): decreased; also recorded: could reduce the mRNA level of GSK-3β; effect on the mRNA level of GSK3α [8]: no noticeable effect
CC[n+]1cccc(CNC(=O)c2ccc(CN3C(=O)c4ccccc4C3=O)cc2)c1 [Compound 7q] | – | 490 ± 40 nM | inhibition at 50 µM ([1]; read-out: AChE % inhibition at 50 μM): 33.6 ± 2.9%
O=C(NCc1ccc[n+](Cc2ccccc2)c1)c1ccc(CN2C(=O)c3ccccc3C2=O)cc1.[Br-] [Compound 7a] | 9710 ± 830 nM | 320 ± 60 nM | fold better BChE inhibitory activity in comparison with positive control [2]: around 33 fold
O=C(NCc1ccc[n+](Cc2ccc(F)cc2)c1)c1ccc(CN2C(=O)c3ccccc3C2=O)cc1 [Compound 7d] | 11100 ± 1290 nM | 330 ± 10 nM | –
O=C(NCc1ccc[n+](Cc2ccccc2F)c1)c1ccc(CN2C(=O)c3ccccc3C2=O)cc1 [Compound 7b] | 1190 ± 450 nM | 310 ± 20 nM | –
